ChEMBL document CHEMBL1949601, “γ-Carbolines: a novel class of cannabinoid agonists with high aqueous solubility and restricted CNS penetration” (Bioorg Med Chem Lett, 2012)
Values after ≈ are worked out from the molar mass of the structure shown.

Tests used:
[1] = Aqueous solubility of the compound at pH 7.4; assay type: physicochemical
[2] = biological target: Motilin receptor (Homo sapiens) (UniProt O43193); experiment: Activity at human Mtl receptor at 10 uM
[3] = biological target: Beta-1 adrenergic receptor (Homo sapiens) (UniProt P08588); experiment: Activity at human beta1 adrenergic receptor at 10 uM
[4] = Apparent permeability across human Caco2 cells; assay type: ADME, cell-based; settings: Caco-2
[5] = biological target: Prokineticin receptor 1 (Mus musculus) (UniProt Q9JKL1); experiment: Activity at mouse GPR73 receptor at 10 uM
Sequence of Prokineticin receptor 1 (Mus musculus) (Q9JKL1 whole entry): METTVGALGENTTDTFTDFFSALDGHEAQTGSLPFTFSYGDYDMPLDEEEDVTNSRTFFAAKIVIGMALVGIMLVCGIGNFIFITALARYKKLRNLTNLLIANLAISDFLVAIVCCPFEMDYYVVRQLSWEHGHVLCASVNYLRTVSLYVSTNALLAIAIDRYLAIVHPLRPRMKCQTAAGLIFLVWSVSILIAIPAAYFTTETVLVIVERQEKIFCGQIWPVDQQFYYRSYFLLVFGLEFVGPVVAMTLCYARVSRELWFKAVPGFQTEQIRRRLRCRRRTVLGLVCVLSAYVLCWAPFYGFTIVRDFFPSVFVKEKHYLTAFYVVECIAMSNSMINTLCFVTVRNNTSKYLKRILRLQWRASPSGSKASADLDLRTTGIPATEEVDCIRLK

[6] = biological target: Glucagon-like peptide 1 receptor (Homo sapiens) (UniProt P43220); experiment: Activity at human GLP1 receptor at 10 uM
[7] = biological target: Cannabinoid receptor 1 (Rattus norvegicus, UniProt P20272); experiment: Agonist activity at CB1 receptor in rat brain tissue; assay type: functional, tissue-based
[8] = biological target: Adrenergic receptor alpha-1 (Rattus norvegicus) (UniProt P15823+P23944+P43140); experiment: Activity at rat alpha1adrenergic receptor at 10 uM
[9] = biological target: Cytochrome P450 1A2 (Homo sapiens, UniProt P05177); experiment: Inhibition of CYP1A2; assay type: ADME
[10] = biological target: Urotensin-2 receptor (Mus musculus) (UniProt Q8VIH9); experiment: Activity at mouse UT2 receptor at 10 uM
[11] = biological target: Growth hormone secretagogue receptor type 1 (Homo sapiens) (UniProt Q92847); experiment: Activity at human GHS receptor at 10 uM
[12] = biological target: Cannabinoid receptor 2 (Homo sapiens, UniProt P34972); experiment: Binding affinity to human CB2 receptor
Sequence of Cannabinoid receptor 2 (P34972 whole entry): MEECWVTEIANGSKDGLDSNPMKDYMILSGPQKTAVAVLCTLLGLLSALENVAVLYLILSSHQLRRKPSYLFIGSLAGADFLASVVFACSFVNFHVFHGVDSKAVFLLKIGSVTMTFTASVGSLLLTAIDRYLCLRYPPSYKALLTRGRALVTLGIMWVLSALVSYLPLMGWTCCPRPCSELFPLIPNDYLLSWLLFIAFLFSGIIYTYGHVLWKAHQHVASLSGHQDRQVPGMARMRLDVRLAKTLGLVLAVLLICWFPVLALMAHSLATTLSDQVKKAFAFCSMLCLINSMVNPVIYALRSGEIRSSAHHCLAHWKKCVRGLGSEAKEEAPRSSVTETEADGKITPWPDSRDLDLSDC

[13] = biological target: Calcitonin gene-related peptide type 1 receptor (Homo sapiens) (UniProt Q16602); experiment: Activity at human CGRP receptor at 10 uM
[14] = Dissociation constant, pKa of the compound; assay type: physicochemical
[15] = biological target: CX3C chemokine receptor 1 (Homo sapiens) (UniProt P49238); experiment: Activity at human CX3CR1 receptor at 10 uM
[16] = Ratio of drug uptake in brain to plasma of mouse; assay type: ADME, cell-free; settings: read-out: BPR
Procedure, shortened: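 Compound given sc or po; blood and brain sampled 30 or 60 min post-dose; total plasma and brain concentrations by protein precipitation (brain homogenised) and LC–MS/MS; brain values corrected for 2% blood contamination; brain/plasma ratio calculated.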

[17] = biological target: Protein kinase C alpha type (Homo sapiens) (UniProt P17252); experiment: Activity at human PKCalpha at 10 uM
[18] = biological target: Vasopressin V1b receptor (Homo sapiens) (UniProt P47901); experiment: Activity at human V1B receptor at 10 uM
Sequence of Vasopressin V1b receptor (Homo sapiens) (P47901 whole entry): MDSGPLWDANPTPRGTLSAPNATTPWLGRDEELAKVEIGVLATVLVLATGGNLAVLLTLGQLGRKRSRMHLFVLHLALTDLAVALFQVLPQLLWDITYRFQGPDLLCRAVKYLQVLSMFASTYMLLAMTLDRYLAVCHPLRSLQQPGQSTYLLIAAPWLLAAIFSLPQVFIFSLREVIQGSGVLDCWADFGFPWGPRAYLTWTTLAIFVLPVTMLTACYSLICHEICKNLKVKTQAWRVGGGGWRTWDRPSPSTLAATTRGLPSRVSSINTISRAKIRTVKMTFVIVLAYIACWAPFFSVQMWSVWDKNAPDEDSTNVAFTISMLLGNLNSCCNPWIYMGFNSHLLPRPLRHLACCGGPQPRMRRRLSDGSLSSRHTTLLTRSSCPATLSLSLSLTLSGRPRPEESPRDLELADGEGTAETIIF

[19] = biological target: Glucagon-like peptide 2 receptor (Homo sapiens) (UniProt O95838); experiment: Activity at human GLP2 receptor at 10 uM
[20] = biological target: Cytochrome P450 2C9 (Homo sapiens, UniProt P11712); experiment: Inhibition of CYP2C9; assay type: ADME
Sequence of Cytochrome P450 2C9 (P11712 whole entry): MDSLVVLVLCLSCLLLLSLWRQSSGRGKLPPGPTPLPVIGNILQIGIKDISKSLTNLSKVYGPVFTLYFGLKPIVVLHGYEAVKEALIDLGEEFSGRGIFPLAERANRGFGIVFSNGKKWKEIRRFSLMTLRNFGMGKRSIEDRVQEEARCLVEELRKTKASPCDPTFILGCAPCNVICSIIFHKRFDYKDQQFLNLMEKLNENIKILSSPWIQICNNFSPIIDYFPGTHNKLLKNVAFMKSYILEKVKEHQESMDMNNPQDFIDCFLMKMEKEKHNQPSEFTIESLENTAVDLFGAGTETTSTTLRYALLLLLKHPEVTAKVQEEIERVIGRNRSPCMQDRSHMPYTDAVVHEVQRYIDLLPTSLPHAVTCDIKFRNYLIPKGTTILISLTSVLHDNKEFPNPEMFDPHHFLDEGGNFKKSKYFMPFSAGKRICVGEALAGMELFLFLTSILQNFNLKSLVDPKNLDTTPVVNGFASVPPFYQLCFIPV

[21] = biological target: 5-hydroxytryptamine receptor 6 (Homo sapiens) (UniProt P50406); experiment: Activity at human 5HT6 receptor at 10 uM
[22] = biological target: Prokineticin-2 (Rattus norvegicus) (UniProt Q8R413); experiment: Activity at rat PK2 receptor at 10 uM
[23] = biological target: C-C chemokine receptor type 2 (Homo sapiens) (UniProt P41597); experiment: Activity at human CCR2b at 10 uM
Sequence of C-C chemokine receptor type 2 (Homo sapiens) (P41597 whole entry, looked up): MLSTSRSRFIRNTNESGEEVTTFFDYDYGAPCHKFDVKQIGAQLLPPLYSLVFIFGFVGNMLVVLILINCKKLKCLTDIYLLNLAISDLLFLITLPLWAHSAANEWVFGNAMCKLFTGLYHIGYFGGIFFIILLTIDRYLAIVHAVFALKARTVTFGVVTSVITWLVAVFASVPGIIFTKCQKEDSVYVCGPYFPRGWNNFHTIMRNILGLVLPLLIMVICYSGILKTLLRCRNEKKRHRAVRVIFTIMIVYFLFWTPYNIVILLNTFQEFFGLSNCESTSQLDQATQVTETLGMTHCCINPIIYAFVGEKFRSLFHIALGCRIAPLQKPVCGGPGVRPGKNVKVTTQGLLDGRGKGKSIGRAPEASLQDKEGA

[24] = Clearance in iv dosed Sprague-Dawley rat; assay type: ADME, organism-based; settings: in vivo
[25] = biological target: Cytochrome P450 3A4 (Homo sapiens, UniProt P08684); experiment: Inhibition of CYP3A4; assay type: ADME
[26] = biological target: Cannabinoid receptor 1 (Homo sapiens, UniProt P21554); experiment: Agonist activity at human CB1 receptor expressed in HEK293 EBNA cells by [35S]GTPgamma binding assay; assay type: functional, cell-based
[27] = tested on: Rattus norvegicus; experiment: Toxicity in Sprague-Dawley rat carrageenan pain model assessed as hypoactivity at 0.35 to 1.4 mg/kg, sc; assay type: organism-based; parameters: dose 0.35-1.4 mg/kg, route subcutaneous; settings: in vivo
Procedure, shortened: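 Carrageenan-model rats given 0.35–1.4 mg/kg sc; hypoactivity scored 0 absent, 1 mild, 2 moderate, 3 severe; ptosis and exophthalmos also checked. n = 7; mean ± SEM; one-way ANOVA, Holm-Sidak versus vehicle.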

[28] = tested on: Brain; experiment: Drug uptake in brain of Sprague-Dawley rat at 0.35 to 1.4 mg/kg, sc; assay type: ADME, organism-based; parameters: dose 0.35-1.4 mg/kg, route subcutaneous; settings: in vivo, read-out: Drug uptake
Procedure, shortened: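 Rats dosed sc at 0.35, 0.70 and 1.4 mg/kg in carrageenan model; brain homogenised, protein precipitated with ACN, centrifuged 9000g 30 min at 4 °C, measured by reversed-phase LC–MS/MS against serial-dilution calibration curve; brain corrected for 2% blood contamination.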

[29] = Half life in iv dosed Sprague-Dawley rat; assay type: ADME, organism-based; settings: in vivo
[30] = biological target: Mu-type opioid receptor (Homo sapiens, UniProt P35372); experiment: Inhibition of human MOR
Sequence of Mu-type opioid receptor (P35372 whole entry): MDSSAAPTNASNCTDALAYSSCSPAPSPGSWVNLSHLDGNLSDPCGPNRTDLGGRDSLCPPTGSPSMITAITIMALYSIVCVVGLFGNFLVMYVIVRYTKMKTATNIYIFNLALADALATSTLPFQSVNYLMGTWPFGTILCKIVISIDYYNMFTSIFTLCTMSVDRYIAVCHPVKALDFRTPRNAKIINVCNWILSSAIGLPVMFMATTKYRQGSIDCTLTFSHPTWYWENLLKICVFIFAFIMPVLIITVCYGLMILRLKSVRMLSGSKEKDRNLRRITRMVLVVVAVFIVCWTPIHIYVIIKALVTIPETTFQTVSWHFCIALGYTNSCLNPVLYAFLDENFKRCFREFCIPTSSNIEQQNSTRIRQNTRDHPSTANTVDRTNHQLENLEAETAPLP

[31] = biological target: Delta-type opioid receptor (Homo sapiens, UniProt P41143); experiment: Inhibition of human DOR
Sequence of Delta-type opioid receptor (P41143 whole entry): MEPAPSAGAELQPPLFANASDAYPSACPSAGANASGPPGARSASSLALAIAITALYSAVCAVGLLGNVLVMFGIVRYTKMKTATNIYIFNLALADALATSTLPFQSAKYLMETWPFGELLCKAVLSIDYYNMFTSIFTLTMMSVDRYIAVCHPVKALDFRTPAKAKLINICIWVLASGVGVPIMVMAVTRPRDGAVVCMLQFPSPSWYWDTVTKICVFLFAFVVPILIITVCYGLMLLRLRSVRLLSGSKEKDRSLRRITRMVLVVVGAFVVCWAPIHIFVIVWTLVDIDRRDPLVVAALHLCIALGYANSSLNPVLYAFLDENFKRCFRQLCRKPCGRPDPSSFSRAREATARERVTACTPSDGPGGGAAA

[32] = Activity at Nav site2 receptor at 10 uM
[33] = biological target: Cannabinoid receptor 1 (Rattus norvegicus) (UniProt P20272); experiment: Agonist activity at CB1 receptor in rat brain tissue relative to control; assay type: functional, tissue-based
[34] = biological target: Bombesin receptor subtype-3 (Homo sapiens) (UniProt P32247); experiment: Activity at human BRS3 at 10 uM
[35] = biological target: C-X-C chemokine receptor type 6 (Homo sapiens) (UniProt O00574); experiment: Activity at human CXCR6 receptor at 10 uM
Sequence of C-X-C chemokine receptor type 6 (Homo sapiens) (O00574 whole entry, looked up): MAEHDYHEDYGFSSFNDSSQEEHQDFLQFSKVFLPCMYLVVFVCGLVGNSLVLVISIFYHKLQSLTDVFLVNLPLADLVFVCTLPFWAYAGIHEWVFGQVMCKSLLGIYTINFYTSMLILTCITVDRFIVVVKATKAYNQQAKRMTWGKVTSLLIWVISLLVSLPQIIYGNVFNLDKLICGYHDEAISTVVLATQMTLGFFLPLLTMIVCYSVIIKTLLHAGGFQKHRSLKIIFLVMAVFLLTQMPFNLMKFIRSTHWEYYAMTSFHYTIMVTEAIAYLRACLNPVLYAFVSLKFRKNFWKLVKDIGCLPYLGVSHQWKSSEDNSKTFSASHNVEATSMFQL

[36] = biological target: Histamine H1 receptor (Homo sapiens) (UniProt P35367); experiment: Activity at human histamine H1 receptor at 10 uM
[37] = biological target: MAO-A (Homo sapiens, UniProt P21397); experiment: Activity at human MAO-A receptor at 10 uM; settings: read-out: Activity
[38] = biological target: Pyroglutamylated RF-amide peptide receptor (Rattus norvegicus) (UniProt P83858); experiment: Activity at rat GPR103 receptor at 10 uM
Sequence of Pyroglutamylated RF-amide peptide receptor (Rattus norvegicus) (P83858 whole entry): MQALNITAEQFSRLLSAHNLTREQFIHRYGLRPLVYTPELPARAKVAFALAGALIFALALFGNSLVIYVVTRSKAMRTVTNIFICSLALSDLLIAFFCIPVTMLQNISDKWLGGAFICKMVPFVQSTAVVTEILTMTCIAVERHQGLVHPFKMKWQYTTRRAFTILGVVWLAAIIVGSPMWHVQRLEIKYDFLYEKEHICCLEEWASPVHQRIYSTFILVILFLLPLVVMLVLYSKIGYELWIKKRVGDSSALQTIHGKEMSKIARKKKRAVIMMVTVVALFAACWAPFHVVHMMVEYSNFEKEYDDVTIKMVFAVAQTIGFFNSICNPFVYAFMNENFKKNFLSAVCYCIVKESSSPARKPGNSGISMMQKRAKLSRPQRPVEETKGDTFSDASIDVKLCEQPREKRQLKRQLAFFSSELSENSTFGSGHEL

[39] = biological target: Kappa-type opioid receptor (Homo sapiens, UniProt P41145); experiment: Inhibition of human KOR
[40] = biological target: Mitogen-activated protein kinase 1 (Mus musculus) (UniProt P63085); experiment: Activity at mouse ERK2 receptor at 10 uM
[41] = biological target: Alpha-2A adrenergic receptor (Homo sapiens) (UniProt P08913); experiment: Activity at human alpha2a adrenergic receptor at 10 uM
[42] = biological target: D(2) dopamine receptor (Homo sapiens) (UniProt P14416); experiment: Activity at human dopamine2L receptor at 10 uM
Sequence of D(2) dopamine receptor (Homo sapiens) (P14416 whole entry): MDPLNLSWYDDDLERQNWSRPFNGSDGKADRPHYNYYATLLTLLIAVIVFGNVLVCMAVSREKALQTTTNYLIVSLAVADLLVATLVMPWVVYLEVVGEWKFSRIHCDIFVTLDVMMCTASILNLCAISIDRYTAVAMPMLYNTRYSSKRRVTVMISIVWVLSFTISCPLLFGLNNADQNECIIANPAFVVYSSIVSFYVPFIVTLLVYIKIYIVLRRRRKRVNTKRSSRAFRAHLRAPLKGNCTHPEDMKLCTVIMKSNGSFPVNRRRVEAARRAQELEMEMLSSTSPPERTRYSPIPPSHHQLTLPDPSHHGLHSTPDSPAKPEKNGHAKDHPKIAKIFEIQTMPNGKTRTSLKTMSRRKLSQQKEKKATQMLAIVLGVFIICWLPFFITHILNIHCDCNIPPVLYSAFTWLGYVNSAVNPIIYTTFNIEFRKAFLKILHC

[43] = biological target: Cytochrome P450 2D6 (Homo sapiens, UniProt P10635); experiment: Inhibition of CYP2D6; assay type: ADME
Sequence of Cytochrome P450 2D6 (P10635 whole entry): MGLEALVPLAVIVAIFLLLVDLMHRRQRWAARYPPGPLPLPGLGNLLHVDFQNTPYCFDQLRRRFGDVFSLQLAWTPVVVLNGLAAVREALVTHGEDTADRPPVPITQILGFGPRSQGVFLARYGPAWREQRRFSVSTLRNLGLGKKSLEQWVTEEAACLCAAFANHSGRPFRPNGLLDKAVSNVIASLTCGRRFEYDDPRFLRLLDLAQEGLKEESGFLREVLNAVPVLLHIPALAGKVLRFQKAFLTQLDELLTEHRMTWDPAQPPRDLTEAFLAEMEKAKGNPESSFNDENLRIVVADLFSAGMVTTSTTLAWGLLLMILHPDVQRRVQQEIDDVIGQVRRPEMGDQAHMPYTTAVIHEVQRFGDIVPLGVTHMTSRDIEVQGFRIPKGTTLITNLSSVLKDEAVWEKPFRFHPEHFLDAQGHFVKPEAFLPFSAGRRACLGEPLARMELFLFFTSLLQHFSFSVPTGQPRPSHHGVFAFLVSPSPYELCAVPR

[44] = biological target: Adenosine receptor A3 (Rattus norvegicus) (UniProt P28647); experiment: Activity at rat A3 receptor at 10 uM
[45] = biological target: C-X-C chemokine receptor type 2 (Homo sapiens) (UniProt P25025); experiment: Activity at human CXCR2 receptor at 10 uM
[46] = Fraction unbound in Sprague-Dawley rat plasma at 1 mg/kg, sc; assay type: ADME, organism-based; parameters: dose 1 mg/kg, route subcutaneous
[47] = biological target: Muscarinic acetylcholine receptor M2 (Homo sapiens) (UniProt P08172); experiment: Activity at human M2 receptor at 10 uM

Sequence of Motilin receptor (Homo sapiens) (O43193 whole entry): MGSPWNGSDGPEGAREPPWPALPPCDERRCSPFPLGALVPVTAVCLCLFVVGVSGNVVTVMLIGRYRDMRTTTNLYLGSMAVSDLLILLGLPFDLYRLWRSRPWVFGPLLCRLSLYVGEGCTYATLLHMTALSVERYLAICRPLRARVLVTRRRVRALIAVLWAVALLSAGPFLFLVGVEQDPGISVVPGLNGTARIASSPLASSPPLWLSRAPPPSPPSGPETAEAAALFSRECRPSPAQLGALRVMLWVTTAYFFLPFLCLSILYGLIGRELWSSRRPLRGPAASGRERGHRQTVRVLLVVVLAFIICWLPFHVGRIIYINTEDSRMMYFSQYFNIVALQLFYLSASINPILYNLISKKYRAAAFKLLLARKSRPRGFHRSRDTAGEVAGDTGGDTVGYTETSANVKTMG

Question: Which solubility [1] does the source give for CCS(=O)(=O)n1c2c(c3cc(C(=O)N4CCC(C)CC4)ccc31)CN(C1CCOCC1)CC2 here?
Answer: 480 µg/mL (≈ 1010 µM)

Question: What about the Activity [2] of the same compound?
Answer: < 50%

Question: And the Activity [3]?
Answer: < 50%

Question: And the Papp [4]?
Answer: 13 ×10⁻⁶ cm/s

Question: And the Activity [5]?
Answer: < 50%

Question: What about the Activity [6] of the same compound?
Answer: < 50%

Question: What about the EC50 [7] of the same compound?
Answer: 0.085 µM

Question: What about the Activity [8] of the same compound?
Answer: < 50%

Question: What about the IC50 [9] of the same compound?
Answer: > 20 µM

Question: What about the Activity [10] of the same compound?
Answer: < 50%

Question: And the Activity [11]?
Answer: < 50%

Question: What about the Ki [12] of the same compound?
Answer: 0.009 µM

Question: What about the Activity [13] of the same compound?
Answer: < 50%

Question: What about the pKa [14] of the same compound?
Answer: 6.9

Question: What about the Activity [15] of the same compound?
Answer: < 50%

Question: And the Kp [16]?
Answer: 0.05

Question: And the Activity [17]?
Answer: < 50%

Question: And the Activity [18]?
Answer: < 50%

Question: What about the Activity [19] of the same compound?
Answer: < 50%

Question: What about the IC50 [20] of the same compound?
Answer: > 20 µM

Question: And the Activity [21]?
Answer: < 50%

Question: What about the Activity [22] of the same compound?
Answer: < 50%

Question: What about the Activity [23] of the same compound?
Answer: < 50%

Question: What about the clearance [24] of the same compound?
Answer: 28 mL/min/kg

Question: What about the IC50 [25] of the same compound?
Answer: > 20 µM

Question: What about the EC50 [26] of the same compound?
Answer: 0.049 µM

Question: What about the Activity [27] of the same compound?
Answer: Non-toxic

Question: And the concentration [28]?
Answer: 10 nM

Question: And the half-life [29]?
Answer: 37.8 min

Question: What about the IC50 [30] of the same compound?
Answer: > 10 µM

Question: What about the IC50 [31] of the same compound?
Answer: > 10 µM

Question: And the Activity [32]?
Answer: < 50%

Question: And the Emax [33]?
Answer: 156%

Question: And the Activity [34]?
Answer: < 50%

Question: What about the Activity [35] of the same compound?
Answer: < 50%

Question: What about the Activity [36] of the same compound?
Answer: < 50%

Question: And the activity at 10 µM [37]?
Answer: < 50%

Question: What about the Activity [38] of the same compound?
Answer: < 50%

Question: What about the IC50 [39] of the same compound?
Answer: > 10 µM

Question: And the Activity [40]?
Answer: < 50%

Question: And the Activity [41]?
Answer: < 50%

Question: What about the Activity [42] of the same compound?
Answer: < 50%

Question: And the IC50 [43]?
Answer: > 20 µM

Question: And the Activity [44]?
Answer: < 50%

Question: And the Activity [45]?
Answer: < 50%

Question: And the fraction unbound [46]?
Answer: 0.13

Question: And the Activity [47]?
Answer: < 50%
